What all share (assay type): functional, cell-based
Assay [1] deals with HeLa. The assay is described as follows: Antiproliferative activity against human HeLa cells. Summed up: (§1)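 Proliferation of human RKO colon carcinoma, Jurkat T-cell leukemia and HeLa cervical cancer cells was followed by [3H]-thymidine incorporation. IC50 values were taken from this read-out.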
For assay [2], the system named is Jurkat. The assay is described as follows: Antiproliferative activity against human Jurkat cells. The gist of the method:
as §1

The subject of assay [3] is RKO. The assay is described as follows: Antiproliferative activity against human RKO cells. Summed up:
as §1

The IC50 is the concentration that gives 50% inhibition.

In the case of `CCCCCCCCCCCCOC(=O)[C@@H](C)[C@@]1(O)[C@@H](O[C@@H]2OC[C@H](O)[C@H](O)[C@H]2OC(C)=O)C[C@H]2[C@@H]3CC=C4C[C@@H](O)CC[C@]4(C)[C@H]3CC[C@@]21C`, the concentration for half-maximal inhibition (IC50) was found to be 1200 nM in assay [1] and 78 nM in assay [2].
With `C=CCO[C@@H]1[C@@H](OC(C)=O)[C@H](O[C@H]2C[C@H]3[C@@H]4CC=C5C[C@@H](O)CC[C@]5(C)[C@H]4CC[C@]3(C)[C@@]2(O)[C@H](C)C(=O)OCCCCCCCCCCCC)OC[C@@H]1O`, the values for the 50% inhibitory concentration (IC50) in assay [1] and in assay [3] were 1100 nM and 1700 nM, respectively.
Take `CCCCCCCCCCCCOC(=O)[C@@H](C)[C@@]1(O)[C@@H](O[C@@H]2OC[C@H](O)[C@H](O[C@@H]3OC[C@@H](O)[C@H](O)[C@H]3OC(=O)c3ccc(OC)cc3)[C@H]2OC(C)=O)C[C@H]2[C@@H]3CC=C4C[C@@H](O)CC[C@]4(C)[C@H]3CC[C@@]21C`: the IC50 in assay [1] is 71 nM; in assay [3], 0.7 nM; in assay [2], 15 nM.

For the origin of these results see ChEMBL document CHEMBL1146312, “Synthesis of OSW saponin analogs with modified sugar residues and their antiproliferative activities” (Bioorg Med Chem Lett, 2007).
